High-throughput results (PubChem)
L929 necroptosis: L929 zVAD cell death inhibition; L929 zVAD necroptosis rescue, ATP luminescence, 24 h; with zVAD 60 µM; viability rescue, % at 10 µM; hit rate 0.38% among 220,000;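 active = activation, scaled between plate controls, above about 75%, limit read from the data; inactive = activation under that limit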
B2AR ag: activates human beta-2 adrenergic receptor causing internalization; P07550; Am2.2-beta2AR cells, FAP receptor internalization, flow cytometry; response, % (no concentration beside the values); hit rate 0.43% among 340,000; AID 504454;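 active = response above a set limit, near 3 SD of response in nonfluorescent compounds, cut at about 42% in these data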
Dynein transport: blocks dynein driven cargo transport along microtubules; 3617.4 mouse cells, GR-EGFP nuclear translocation imaging; test concentration mostly 20 µM; stimulated with dexamethasone, 1 µM; hits give low values; z-score, hits read low; hit rate 0.47% among 220,000; AID 1381;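 active = plate z-score of nuclear minus cytoplasmic receptor signal below a set negative limit, without overly bright fluorescence or cell loss, cut at about -3.5 in these data, passing the limit was not always enough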;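 note: z-score of nuclear minus cytoplasmic ring GR-EGFP intensity difference per well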
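Buffer or medium – tet-free medium with charcoal-stripped serum · Signal – automated 10x imaging of fixed Hoechst-stained cells · Also added – dexamethasone agonist, 1.0 µM final, for 30 min · Incubation – induction 48 h, compound 1 h, agonist 30 min · Read-out – GR-EGFP nuclear translocation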
TNF necrop inh: blocks TNF-alpha induced death of Jurkat FADD-/- cells | hit rate 0.068% among 220,000 | Jurkat FADD-/- TNF necroptosis rescue, ATP luminescence, 24 h; 0 = TNF only, 100 = no-TNF cells | activation (protection from cell death), % at 10 µM;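 active = activation, meaning protection from cell death, of at least 50% relative to plate controls; inactive = activation below 50%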;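 note: necroptosis triggered by 40 ng/mL TNF-alpha added together with compound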
MDM2 E3 inh: inhibitors of human Mdm2 E3 ubiquitin ligase. Q00987. cell-based MDM2 ubiquitination luciferase reporter, 2 h; 0 = plate control, 100 = twice control, blank-subtracted. signal enhancement, % at 5 µM. hit rate 0.11% among 210,000. AID 1230;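 active = signal enhancement of 30% or more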;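 note: luminescence tracks abundance of the self-degrading MDM2-luciferase fusion protein; higher signal means inhibition of MDM2 E3 ligase activity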
Target sequence (Q00987 whole entry, looked up, the tested form may be a part): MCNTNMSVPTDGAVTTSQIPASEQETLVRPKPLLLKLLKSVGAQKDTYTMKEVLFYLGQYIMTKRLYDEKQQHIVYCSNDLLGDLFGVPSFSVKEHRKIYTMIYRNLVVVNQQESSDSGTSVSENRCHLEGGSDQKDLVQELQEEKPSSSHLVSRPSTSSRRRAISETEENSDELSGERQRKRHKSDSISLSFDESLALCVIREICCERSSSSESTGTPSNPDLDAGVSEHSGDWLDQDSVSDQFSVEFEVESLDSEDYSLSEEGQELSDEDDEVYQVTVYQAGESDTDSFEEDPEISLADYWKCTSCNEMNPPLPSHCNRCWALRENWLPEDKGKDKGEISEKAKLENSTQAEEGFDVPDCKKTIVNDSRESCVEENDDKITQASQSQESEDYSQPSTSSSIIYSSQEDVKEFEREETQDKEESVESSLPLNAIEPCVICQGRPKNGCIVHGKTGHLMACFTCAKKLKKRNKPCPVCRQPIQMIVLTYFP
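Material: stable MDM2–luciferase fusion reporter cells / Quantity: 2000 cells/well / Dosing: single 5 µM compound dose, 0.2% final DMSO / Buffer or medium: DMEM / Schedule: 4 h cell settling then 2 h compound exposure, 37 °C / Detection: luminescence with SteadyLite reagent, 15 min at room temperature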
zVAD death conf: confirmed blocker of zVAD induced death in L929 cells; hit rate 16% among 760; activation (protection from necroptosis), % at 10 µM; AID 463117; shares compounds with L929 necroptosis; L929 zVAD-induced necroptosis rescue, ATP luminescence, 24 h;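 active = mean protection from necroptosis of at least 50% over duplicate tests; inactive = mean protection below 50%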
Dynein confirm: dynein cargo transport inhibition, confirmation | 3617.4 GR-EGFP nuclear translocation imaging, dexamethasone-induced | hit rate 69% among 1,000 | calls only at 20 µM | shares compounds with Dynein transport;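 active = inhibition of receptor movement into the nucleus at or above a set limit in both runs, with normal cell brightness and cell count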;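 note: dexamethasone at 1 µM final in well for 30 min; nuclear minus cytoplasmic GR-EGFP mean intensity difference in channel 2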
Large screens that a line does not name were inactive (follow-up assays come after a bar, where shown). The list is not random: actives were taken first. Their share in the collection is about 0.97%.

Cn1ncnc2c(=O)n(C)c(=O)nc1-2	B2AR ag 53.1 (no result: L929 necroptosis, Dynein transport, TNF necrop inh, MDM2 E3 inh)
C[C@H]1C[C@@H](C)C(=O)[C@@H]([C@H](O)CC2CC(=O)NC(=O)C2)C1	L929 necroptosis 77.2 | zVAD death conf 79.8
CN1C(=O)NC(=O)/C(=C/c2ccc([N+](=O)[O-])o2)C1=O	none
COc1ccc(OC)c(N2C(=O)NC(=O)/C(=C\c3ccc([N+](=O)[O-])s3)C2=O)c1	Dynein transport -5.6 | Dynein confirm active
O=C1Nc2ccccc2/C1=C/c1cnc[nH]1	L929 necroptosis 85.5 | zVAD death conf 78.6
NP(=O)(OCCCc1ccccc1)Oc1ccc(Cl)cc1 (centres undefined)	none (no result: L929 necroptosis, Dynein transport, TNF necrop inh, MDM2 E3 inh)
CN(C)C(=S)SSC(=S)N(C)C	MDM2 E3 inh 40.8
N#CSCC(=O)N1c2ccccc2CCc2ccccc21	B2AR ag 51.8
Cn1cccc1/C=C1/C(=O)NC(=O)N(Cc2ccc(F)cc2)C1=O	none
O=C1NC(=S)NC(=O)C1=Cc1cccc2cc3ccccc3cc12	B2AR ag 93.5
c1ccc(C2CC3CC4(CCCC4)N2O3)cc1 (centres undefined)	TNF necrop inh 94.0
COc1cc2c(cc1OC)CC[N+](C)=C2	B2AR ag 56.9
C=CCC1(Nc2ccccc2)CC(C)N(C)CC1C (centres undefined)	none
CCc1ccccc1N1C(=O)NC(=O)/C(=C\c2cc(C)n(C)c2C)C1=O	B2AR ag 60.8
COc1cc2c3cc1Oc1c(OC)c(OC)cc4c1[C@H](Cc1ccc(cc1)Oc1cc(ccc1O)C[C@H]3N(C)CC2)N(C)CC4	none (no result: L929 necroptosis, Dynein transport, TNF necrop inh, MDM2 E3 inh)
CCOc1ccc(N2C(=O)/C(=C\c3cccs3)C(=O)NC2=S)cc1	Dynein transport -4.42 (no result: B2AR ag) | Dynein confirm active
CN1C2CCC1CC(OC(=O)c1ccc(Cl)cc1)(C(=O)O)C2 (centres undefined)	none
COC(=O)[C@@H]1[C@@H](C(=O)OC)C2(c3ccccc3-c3ccccc32)N(c2ccc(Cl)cc2)N1C#N	none
O=C(Nc1ccccc1F)OC1CN2CCC1CC2 (centres undefined)	none
CNCCc1c[nH]c2ccc(O)cc12	none (no result: L929 necroptosis, Dynein transport, TNF necrop inh, MDM2 E3 inh)
Nc1ccccc1C(=O)OCC(=O)N1CCc2ccccc21	none
Cc1cc(C)cc(N2C(=O)NC(=O)/C(=C\c3cc(C)n(C)c3C)C2=O)c1	none
Oc1ccc2c3c1OC1c4[nH]c5ccccc5c4C[C@@]4(O)C(C2)N(CC2CC2)CC[C@]314 (some centres undefined)	none (no result: L929 necroptosis, Dynein transport, TNF necrop inh, MDM2 E3 inh)
O=c1cc(C(F)(F)F)c2cc3c4c(c2o1)CCCN4CCC3	Dynein transport -4.78 | Dynein confirm active
Cc1cc2c(C(F)(F)F)cc(=O)oc2c2c1NCCC2	none
Cc1ccsc1C(=O)C1CCCN(Cc2cnc(N3CCOCC3)s2)C1 (centres undefined)	none
Cc1cccc(NC(=O)C(C)N2CC=C(c3ccccc3)CC2)c1 (centres undefined)	none
CN(C)C(=O)Oc1ccc2c(c1)O/C(=C\c1cccc(Cl)c1)C2=O	B2AR ag 53.3 (no result: L929 necroptosis, Dynein transport, TNF necrop inh, MDM2 E3 inh)
CCC(C)n1c(O)c(/C=N/Nc2ccccc2)c(=O)[nH]c1=S (centres undefined)	none
CN(C)c1ccc(C=C(C#N)C#N)cc1	none
Nc1ccc(CCN2CCN(c3cccc(C(F)(F)F)c3)CC2)cc1	none (no result: L929 necroptosis, Dynein transport, TNF necrop inh, MDM2 E3 inh)
O=C1NC(=O)N(c2ccccc2)C(=O)/C1=C\c1ccc([N+](=O)[O-])o1	none (no result: B2AR ag)
COc1ccc(C=C2C(=O)NC(=S)NC2=O)cc1	none (no result: L929 necroptosis, Dynein transport, TNF necrop inh, MDM2 E3 inh)
CN1C(=O)NC(=O)/C(=C/c2ccc([N+](=O)[O-])s2)C1=O	Dynein transport -5.5 | Dynein confirm active
O=C(COC(=O)Cc1ccccc1)Nc1ccc(Cl)cn1	none
CC(=O)N1CCN(CCN=Cc2c(O)n(-c3ccc(F)cc3)c(=S)[nH]c2=O)CC1	none (no result: L929 necroptosis, Dynein transport, TNF necrop inh, MDM2 E3 inh)
FC(F)(F)c1ccc2c(c1)N(CCCN1CCN(CCCl)CC1)c1ccccc1S2	B2AR ag 68.3
Cn1cccc1/C=C1/C(=O)NC(=S)N(Cc2ccc(F)cc2)C1=O	B2AR ag 60.2
N#CC1c2ccccc2-n2nncc2CN1Cc1cc(Cl)cc(Cl)c1 (centres undefined)	B2AR ag 94.1 (no result: L929 necroptosis, Dynein transport, TNF necrop inh, MDM2 E3 inh)
COc1ccc(N2C(=O)NC(=O)/C(=C\c3ccccc3[N+](=O)[O-])C2=O)cc1	none
O=C(Cn1ncc2c3ccccc3n(Cc3ccccc3F)c2c1=O)N1CCC2(CC1)OCCO2	B2AR ag 50.5
CC1=C(O)C(=O)C=C2C1=CC=C1C2(C)CCC2(C)C3CC(C)(C(=O)O)CCC3(C)CCC12C (centres undefined)	B2AR ag 105.0 (no result: L929 necroptosis, Dynein transport, TNF necrop inh, MDM2 E3 inh)
Cc1ccc(-c2cc(-c3ccc(C)cc3)[n+](-c3ccccc3)c(-c3ccc(C)cc3)c2)cc1	B2AR ag 44.0 (no result: L929 necroptosis, Dynein transport, TNF necrop inh, MDM2 E3 inh)
O=C1NC(=O)N(c2ccccc2)C(=O)/C1=C\c1ccc([N+](=O)[O-])s1	Dynein transport -6 | Dynein confirm active
C=C(C)[C@@]12OC3(c4ccccc4)O[C@@H]1C1[C@@H]4O[C@]4(CO)[C@@H](O)[C@]4(O)C(=O)C(C)=C[C@H]4[C@@]1(O3)[C@H](C)[C@H]2OC(=O)/C=C/C=C/c1ccccc1 (some centres undefined)	B2AR ag 111.6 (no result: L929 necroptosis, Dynein transport, TNF necrop inh, MDM2 E3 inh)
O=[N+]([O-])c1ccc(NCc2ccccc2)c2nonc12	Dynein transport -6.81 (no result: B2AR ag) | Dynein confirm active
O=[N+]([O-])c1ccccc1CNCCc1ccc(F)cc1	none
COC(=O)C[C@]1(C(=O)OC)CN(C#N)N(c2ccc(Cl)cc2)C12c1ccccc1-c1ccccc12	Dynein transport -4.37 (no result: MDM2 E3 inh)
O=C1NC(=O)N(Cc2ccccc2)C(=O)/C1=C\c1ccco1	B2AR ag 57.6
CN1C2CCC1/C(=C/c1ccccn1)C(=O)/C2=C\c1ccccn1	Dynein transport -3.59
Cc1nc2ccc(Cl)cc2c(-c2ccccc2)c1C(=O)O	none
O=C(Cn1cnc2ccccc2c1=O)NCC(=O)N1CCC2(CC1)OCCO2	none
CC1(C)C2SCC(=O)N2CCN1CC(=O)NN (centres undefined)	none
CN1C(=O)/C(=C\c2ccc(Br)s2)C(=O)NC1=S	none (no result: L929 necroptosis, Dynein transport, TNF necrop inh, MDM2 E3 inh)
COc1cc2c3c(c1OC)Oc1ccc(cc1)C[C@H]1c4c(cc(OC)c(OC)c4Oc4ccc(cc4)C[C@@H]3N(C)CC2)CCN1C	B2AR ag 44.8 (no result: L929 necroptosis, Dynein transport, TNF necrop inh, MDM2 E3 inh)
O=C1/C(=C/c2ccccc2)C[C@@]2(O)[C@H]3Cc4ccc(O)c5c4[C@@]2(CCN3CC2CC2)C1O5 (some centres undefined)	B2AR ag 69.4 (no result: L929 necroptosis, Dynein transport, TNF necrop inh, MDM2 E3 inh)
O=C1NC(=S)NC(=O)C1=Cc1ccc(Br)s1	B2AR ag 54.0 (no result: L929 necroptosis, Dynein transport, TNF necrop inh, MDM2 E3 inh)
